Values belong to the compound of their own block, whether it stands above or below them. Activity calls are given as the source filed them. The calls are words filed in the database; no cut-off is given here.
Experiments:
Pichia sporocuriosa [1] = test: Fungicidal activity against Issatchenkia hanoiensis MTCC 4755 after 24 hrs by serial dilution method; assay type: functional; conditions: MTCC 4755, 24 h
Candida albicans [2] = test: Fungicidal activity against Candida albicans MTCC 7315 after 24 hrs by serial dilution method; assay type: functional; conditions: MTCC 7315, 24 h
Staphylococcus aureus [3] = test: Antimicrobial activity against Staphylococcus aureus MTCC 96 assessed as growth inhibition after 24 hrs by agar well diffusion method; assay type: functional; conditions: MTCC 96, 24 h
Escherichia coli [4] = test: Bactericidal activity against Escherichia coli MTCC 739 after 24 hrs by serial dilution method; assay type: functional; conditions: MTCC 739, 24 h
Candida albicans [5] = test: Fungicidal activity against Candida albicans MTCC 183 after 24 hrs by serial dilution method; assay type: functional; conditions: MTCC 183, 24 h
Bacillus subtilis [6] = test: Antimicrobial activity against Bacillus subtilis MTCC 121 assessed as growth inhibition after 24 hrs by agar well diffusion method; assay type: functional; conditions: MTCC 121, 24 h
Staphylococcus aureus [7] = test: Bactericidal activity against Staphylococcus aureus MLS16 MTCC 2940 after 24 hrs by serial dilution method; assay type: functional; conditions: MLS16 MTCC 2940, 24 h
Candida albicans [8] = test: Fungicidal activity against Candida albicans MTCC 1637 after 24 hrs by serial dilution method; assay type: functional; conditions: MTCC 1637, 24 h
Pseudomonas aeruginosa = test: Antimicrobial activity against Pseudomonas aeruginosa MTCC 2453 assessed as growth inhibition after 24 hrs by agar well diffusion method; assay type: functional; conditions: MTCC 2453, 24 h
Nakaseomyces glabratus [9] = test: Antimicrobial activity against Candida glabrata MTCC 3019 assessed as growth inhibition after 24 hrs by agar well diffusion method; assay type: functional; conditions: MTCC 3019, 24 h
Raoultella planticola [10] = test: Antimicrobial activity against Klebsiella planticola MTCC 530 assessed as growth inhibition after 24 hrs by agar well diffusion method; assay type: functional; conditions: MTCC 530, 24 h
[Candida] aaseri [11] = Fungicidal activity against Candida aaseri MTCC 1962 after 24 hrs by serial dilution method; assay type: functional; conditions: Yamadazyma aaseri, MTCC 1962, 24 h
Candida albicans [12] = test: Fungicidal activity against Candida albicans MTCC 854 after 24 hrs by serial dilution method; assay type: functional; conditions: MTCC 854, 24 h
Staphylococcus aureus [13] = test: Bactericidal activity against Staphylococcus aureus MTCC 96 after 24 hrs by serial dilution method; assay type: functional; conditions: MTCC 96, 24 h
Candida albicans [14] = test: Fungicidal activity against Candida albicans MTCC 3958 after 24 hrs by serial dilution method; assay type: functional; conditions: MTCC 3958, 24 h
Candida albicans [15] = test: Fungicidal activity against Candida albicans MTCC 4748 after 24 hrs by serial dilution method; assay type: functional; conditions: MTCC 4748, 24 h
Staphylococcus aureus [16] = test: Antimicrobial activity against Staphylococcus aureus MLS16 MTCC 2940 assessed as growth inhibition after 24 hrs by agar well diffusion method; assay type: functional; conditions: MLS16 MTCC 2940, 24 h
Candida parapsilosis [17] = test: Antimicrobial activity against Candida parapsilosis MTCC 1744 assessed as growth inhibition after 24 hrs by agar well diffusion method; assay type: functional; conditions: Lodderomyces parapsilosis, MTCC 1744, 24 h
Micrococcus luteus [18] = test: Bactericidal activity against Micrococcus luteus MTCC 2470 after 24 hrs by serial dilution method; assay type: functional; conditions: MTCC 2470, 24 h
Pichia sporocuriosa [19] = test: Antimicrobial activity against Issatchenkia hanoiensis MTCC 4755 assessed as growth inhibition after 24 hrs by agar well diffusion method; assay type: functional; conditions: MTCC 4755, 24 h
Candida albicans [20] = test: Antimicrobial activity against Candida albicans MTCC 3018 assessed as growth inhibition after 24 hrs by agar well diffusion method; assay type: functional; conditions: MTCC 3018, 24 h
Candida albicans [21] = test: Antimicrobial activity against Candida albicans MTCC 227 assessed as growth inhibition after 24 hrs by agar well diffusion method; assay type: functional; conditions: MTCC 227, 24 h
Candida albicans [22] = test: Antimicrobial activity against Candida albicans MTCC 854 assessed as growth inhibition after 24 hrs by agar well diffusion method; assay type: functional; conditions: MTCC 854, 24 h
Bacillus subtilis [23] = test: Bactericidal activity against Bacillus subtilis MTCC 121 after 24 hrs by serial dilution method; assay type: functional; conditions: MTCC 121, 24 h
Escherichia coli [24] = test: Antimicrobial activity against Escherichia coli MTCC 739 assessed as growth inhibition after 24 hrs by agar well diffusion method; assay type: functional; conditions: MTCC 739, 24 h
Candida parapsilosis [25] = test: Fungicidal activity against Candida parapsilosis MTCC 1744 after 24 hrs by serial dilution method; assay type: functional; conditions: Lodderomyces parapsilosis, MTCC 1744, 24 h
Candida albicans [26] = test: Antimicrobial activity against Candida albicans MTCC 183 assessed as growth inhibition after 24 hrs by agar well diffusion method; assay type: functional; conditions: MTCC 183, 24 h
Candida albicans [27] = test: Fungicidal activity against Candida albicans MTCC 227 after 24 hrs by serial dilution method; assay type: functional; conditions: MTCC 227, 24 h
Candida albicans [28] = test: Antimicrobial activity against Candida albicans MTCC 3958 assessed as growth inhibition after 24 hrs by agar well diffusion method; assay type: functional; conditions: MTCC 3958, 24 h
Nakaseomyces glabratus [29] = test: Fungicidal activity against Candida glabrata MTCC 3019 after 24 hrs by serial dilution method; assay type: functional; conditions: MTCC 3019, 24 h
Candida albicans [30] = test: Fungicidal activity against Candida albicans MTCC 3018 after 24 hrs by serial dilution method; assay type: functional; conditions: MTCC 3018, 24 h
Candida albicans [31] = test: Fungicidal activity against Candida albicans MTCC 3017 after 24 hrs by serial dilution method; assay type: functional; conditions: MTCC 3017, 24 h
Staphylococcus aureus [32] = test: Antibiofilm activity against Staphylococcus aureus MTCC 96 after 24 hrs by crystal violet staining based assay; assay type: functional, organism-based; conditions: MTCC 96, 24 h
In short: (§1)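 Biofilm inhibition tested for amine esters and esterquats. IC50 values (µg/mL) are the mean of three determinations, with ciprofloxacin as reference.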

Candida albicans [33] = test: Antimicrobial activity against Candida albicans MTCC 7315 assessed as growth inhibition after 24 hrs by agar well diffusion method; assay type: functional; conditions: MTCC 7315, 24 h
Bacillus subtilis [34] = test: Antibiofilm activity against Bacillus subtilis MTCC 121 after 24 hrs by crystal violet staining based assay; assay type: functional, organism-based; conditions: MTCC 121, 24 h; in short: as §1
Candida albicans [35] = test: Antimicrobial activity against Candida albicans MTCC 1637 assessed as growth inhibition after 24 hrs by agar well diffusion method; assay type: functional; conditions: MTCC 1637, 24 h
[Candida] aaseri [36] = Antimicrobial activity against Candida aaseri MTCC 1962 assessed as growth inhibition after 24 hrs by agar well diffusion method; assay type: functional; conditions: Yamadazyma aaseri, MTCC 1962, 24 h
Micrococcus luteus [37] = test: Antimicrobial activity against Micrococcus luteus MTCC 2470 assessed as growth inhibition after 24 hrs by agar well diffusion method; assay type: functional; conditions: MTCC 2470, 24 h
Pichia kudriavzevii [38] = test: Fungicidal activity against Candida krusei MTCC 3020 after 24 hrs by serial dilution method; assay type: functional; conditions: MTCC 3020, 24 h
Micrococcus luteus [39] = test: Antibiofilm activity against Micrococcus luteus MTCC 2470 after 24 hrs by crystal violet staining based assay; assay type: functional, organism-based; conditions: MTCC 2470, 24 h; in short: as §1
Raoultella planticola [40] = test: Bactericidal activity against Klebsiella planticola MTCC 530 after 24 hrs by serial dilution method; assay type: functional; conditions: MTCC 530, 24 h
Candida albicans [41] = test: Antimicrobial activity against Candida albicans MTCC 3017 assessed as growth inhibition after 24 hrs by agar well diffusion method; assay type: functional; conditions: MTCC 3017, 24 h
Staphylococcus aureus [42] = test: Antibiofilm activity against Staphylococcus aureus MLS16 MTCC 2940 after 24 hrs by crystal violet staining based assay; assay type: functional, organism-based; conditions: MLS16 MTCC 2940, 24 h; in short: as §1
Staphylococcus aureus [43] = test: Bactericidal activity against Staphylococcus aureus MLS16 MTCC 2940 sessile forms assessed as increase in intracellular ROS accumulation in at 0.5 to 2 ug/mL after 24 hrs by DCFHDA staining based fluorometric assay; assay type: functional, organism-based
In short: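 Intracellular ROS measured in cells of mature biofilms using the general ROS fluorescent probe 2′,7′-dichlorofluorescein-diacetate (DCFH-DA), read as increase in fluorescence. Sessile cells and the supernatant were measured separately.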

Candida albicans [44] = test: Antimicrobial activity against Candida albicans MTCC 4748 assessed as growth inhibition after 24 hrs by agar well diffusion method; assay type: functional; conditions: MTCC 4748, 24 h
Pichia kudriavzevii [45] = test: Antimicrobial activity against Candida krusei MTCC 3020 assessed as growth inhibition after 24 hrs by agar well diffusion method; assay type: functional; conditions: MTCC 3020, 24 h

MIC (Staphylococcus aureus [3]): 3.9 µg/mL | MIC (Bacillus subtilis [6]): 7.8 µg/mL | MIC (Pseudomonas aeruginosa): > 125 µg/mL | MIC (Nakaseomyces glabratus [9]): 15.6 µg/mL | MIC (Staphylococcus aureus [16]): 3.9 µg/mL | MIC (Candida parapsilosis [17]): 15.6 µg/mL | MIC (Pichia sporocuriosa [19]): 15.6 µg/mL | MIC (Candida albicans [20]): 15.6 µg/mL | MIC (Candida albicans [21]): 15.6 µg/mL | MIC (Candida albicans [22]): 31.2 µg/mL | MIC (Escherichia coli [24]): > 125 µg/mL | MIC (Candida albicans [26]): 15.6 µg/mL | MIC (Candida albicans [28]): 15.6 µg/mL | IC50 (Staphylococcus aureus [32]): 1.9 µg/mL | MIC (Candida albicans [33]): 15.6 µg/mL | IC50 (Bacillus subtilis [34]): 4.1 µg/mL | MIC (Candida albicans [35]): 15.6 µg/mL | MIC ([Candida] aaseri [36]): 7.8 µg/mL | MIC (Micrococcus luteus [37]): 1.9 µg/mL | IC50 (Micrococcus luteus [39]): 1.5 µg/mL | MIC (Candida albicans [41]): 7.8 µg/mL | IC50 (Staphylococcus aureus [42]): 0.9 µg/mL | MIC (Candida albicans [44]): 7.8 µg/mL | MIC (Pichia kudriavzevii [45]): 31.2 µg/mL
SMILES: CCCCCC[N+](C)(CCCCCCCCCCC(=O)OC)CCCCCCCCCCC(=O)OC.[Cl-]
MFC (Pichia sporocuriosa [1]): 31.2 µg/mL | MFC (Candida albicans [2]): 31.2 µg/mL | MBC (Escherichia coli [4]): > 125 µg/mL | MFC (Candida albicans [5]): 31.2 µg/mL | MBC (Staphylococcus aureus [7]): 3.9 µg/mL | MFC (Candida albicans [8]): 31.2 µg/mL | MIC (Raoultella planticola [10]): > 125 µg/mL | MFC ([Candida] aaseri [11]): 15.6 µg/mL | MFC (Candida albicans [12]): 62.5 µg/mL | MBC (Staphylococcus aureus [13]): 7.8 µg/mL | MFC (Candida albicans [14]): 15.6 µg/mL | MFC (Candida albicans [15]): 7.8 µg/mL | MBC (Micrococcus luteus [18]): 3.9 µg/mL | MBC (Bacillus subtilis [23]): 15.6 µg/mL | MFC (Candida parapsilosis [25]): 31.2 µg/mL | MFC (Candida albicans [27]): 31.2 µg/mL | MFC (Nakaseomyces glabratus [29]): 31.2 µg/mL | MFC (Candida albicans [30]): 31.2 µg/mL | MFC (Candida albicans [31]): 15.6 µg/mL | MFC (Pichia kudriavzevii [38]): 62.5 µg/mL | MBC (Raoultella planticola [40]): > 125 µg/mL | Activity (Staphylococcus aureus [43]): Active

MIC (Staphylococcus aureus [3]): 3.9 µg/mL | MIC (Bacillus subtilis [6]): 7.8 µg/mL | MIC (Pseudomonas aeruginosa): > 125 µg/mL | MIC (Nakaseomyces glabratus [9]): 15.6 µg/mL | MIC (Staphylococcus aureus [16]): 7.8 µg/mL | MIC (Candida parapsilosis [17]): 15.6 µg/mL | MIC (Pichia sporocuriosa [19]): 15.6 µg/mL | MIC (Candida albicans [20]): 15.6 µg/mL | MIC (Candida albicans [21]): 31.2 µg/mL | MIC (Candida albicans [22]): 15.6 µg/mL | MIC (Escherichia coli [24]): 31.2 µg/mL | MIC (Candida albicans [26]): 15.6 µg/mL | MIC (Candida albicans [28]): 31.2 µg/mL | IC50 (Staphylococcus aureus [32]): 2.5 µg/mL | MIC (Candida albicans [33]): 15.6 µg/mL | IC50 (Bacillus subtilis [34]): 4.8 µg/mL | MIC (Candida albicans [35]): 31.2 µg/mL | MIC ([Candida] aaseri [36]): 31.2 µg/mL | MIC (Micrococcus luteus [37]): 3.9 µg/mL | IC50 (Micrococcus luteus [39]): 2.1 µg/mL | MIC (Candida albicans [41]): 15.6 µg/mL | IC50 (Staphylococcus aureus [42]): 3.2 µg/mL | MIC (Candida albicans [44]): 15.6 µg/mL | MIC (Pichia kudriavzevii [45]): 15.6 µg/mL
SMILES: CCCCCC[N+](C)(C)CCCCCCCCCCC(=O)OC.[Cl-]
MFC (Pichia sporocuriosa [1]): 31.2 µg/mL | MFC (Candida albicans [2]): 15.6 µg/mL | MBC (Escherichia coli [4]): 62.5 µg/mL | MFC (Candida albicans [5]): 31.2 µg/mL | MBC (Staphylococcus aureus [7]): 15.6 µg/mL | MFC (Candida albicans [8]): 62.5 µg/mL | MIC (Raoultella planticola [10]): 15.6 µg/mL | MFC ([Candida] aaseri [11]): 62.5 µg/mL | MFC (Candida albicans [12]): 31.2 µg/mL | MBC (Staphylococcus aureus [13]): 7.8 µg/mL | MFC (Candida albicans [14]): 31.2 µg/mL | MFC (Candida albicans [15]): 15.6 µg/mL | MBC (Micrococcus luteus [18]): 7.8 µg/mL | MBC (Bacillus subtilis [23]): 7.8 µg/mL | MFC (Candida parapsilosis [25]): 31.2 µg/mL | MFC (Candida albicans [27]): 62.5 µg/mL | MFC (Nakaseomyces glabratus [29]): 31.2 µg/mL | MFC (Candida albicans [30]): 31.2 µg/mL | MFC (Candida albicans [31]): 31.2 µg/mL | MFC (Pichia kudriavzevii [38]): 31.2 µg/mL | MBC (Raoultella planticola [40]): 31.2 µg/mL

— ChEMBL document CHEMBL3784971, “Synthesis, characterization, antimicrobial and biofilm inhibitory studies of new esterquats” (Bioorg Med Chem Lett, 2016)
